Assay results: ChEMBL document CHEMBL1135500, “Highly antibacterial active aminoacyl penicillin conjugates with acylated bis-catecholate siderophores based on secondary diamino acids and related compounds” (2002)
In brackets after ≈: the same amount, converted by molar mass.

How the values were obtained:
Assay type in all cases: functional
Serratia marcescens = assay: In vitro antibacterial activity against SG 621 strain of Serratia marcescens
Summary of the method: (§1)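 MIC by microbroth dilution in Mueller-Hinton broth following NCCLS guidelines.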

Escherichia coli [1] = assay: In vitro antibacterial activity against ATCC 25922 strain of Escherichia coli; summary of the method: as §1
[2] = test system: Stenotrophomonas maltophilia; assay: In vitro antibacterial activity against GN 12873 strain of Stenotrophomonas maltophilia; summary of the method: as §1
Klebsiella pneumoniae = assay: In vitro antibacterial activity against ATCC 100331 strain of Klebsiella pneumoniae; summary of the method: as §1
Staphylococcus aureus = assay: In vitro antibacterial activity against SG 511 strain of Staphylococcus aureus; summary of the method: as §1
Pseudomonas aeruginosa [3] = assay: In vitro antibacterial activity against ATCC 27853 strain of Pseudomonas aeruginosa; summary of the method: as §1
Pseudomonas aeruginosa [4] = assay: In vitro antibacterial activity against SG 137 strain of Pseudomonas aeruginosa; summary of the method: as §1
Pseudomonas aeruginosa [5] = assay: Siderophore activity determined using growth promoting assay in NCTC-10662 strain of Pseudomonas aeruginosa under iron limited conditions; parameters: unit not given beside the values
Summary of the method: (§2)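 Growth promotion under iron limitation. Overnight Nutrient Agar cultures suspended in medium VA to 1 McFarland, then 1.5 mL mixed into 99 mL Al2O3-treated Hall-Ratledge agar (pH 6.8) with trace elements and EDDHA. 5 µL of 2 mM compound applied on 6 mm paper disks. Growth zone around disks measured after 18-20 h at 37 °C.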

Pseudomonas aeruginosa [6] = assay: Siderophore activity determined using growth promoting assay in SG137 strain of Pseudomonas aeruginosa under iron limited conditions; summary of the method: as §2
Pseudomonas aeruginosa [7] = assay: Siderophore activity determined using growth promoting assay in K799/WT strain of Pseudomonas aeruginosa under iron limited conditions; summary of the method: as §2
Escherichia coli [8] = assay: Siderophore activity determined using growth promoting assay in ATCC 25922 strain of Escherichia coli under iron limited conditions; summary of the method: as §2
Pseudomonas aeruginosa [9] = assay: Siderophore activity determined using growth promoting assay in ATCC 27853 strain of Pseudomonas aeruginosa under iron limited conditions; summary of the method: as §2

| MIC (Serratia marcescens) | MIC (Escherichia coli [1]) | MIC [2] | MIC (Klebsiella pneumoniae) | MIC (Staphylococcus aureus) | MIC (Pseudomonas aeruginosa [3]) | MIC (Pseudomonas aeruginosa [4]) | Compound | Activity (Pseudomonas aeruginosa [5]) | Activity (Pseudomonas aeruginosa [6]) | Activity (Pseudomonas aeruginosa [7]) | Activity (Escherichia coli [8]) | Activity (Pseudomonas aeruginosa [9]) |
| --- | --- | --- | --- | --- | --- | --- | --- | --- | --- | --- | --- | --- |
|  |  |  |  |  |  |  | COC(=O)Oc1cccc(C(=O)N(CCCn2c(=O)oc3c(OC(=O)OC)cccc3c2=O)C(C)C(=O)O)c1OC(=O)OC (configuration not stated) | 25 | 19 | 22 | 22 | 15 |
| 3.12 µg/mL (≈ 3.4 µM) | 0.78 µg/mL (≈ 0.85 µM) | 50 µg/mL (≈ 54.5 µM) | 0.4 µg/mL (≈ 0.436 µM) | 0.78 µg/mL (≈ 0.85 µM) | 0.78 µg/mL (≈ 0.85 µM) | 0.2 µg/mL (≈ 0.218 µM) | CC(=O)Oc1ccc(C(=O)NCCCCN(CC(=O)NC(C(=O)NC2C(=O)N3C2SC(C)(C)C3C(=O)O)c2ccccc2)C(=O)c2ccc(OC(C)=O)c(OC(C)=O)c2)cc1OC(C)=O (configuration not stated) |  |  |  |  |  |
|  |  |  |  |  |  |  | CC(=O)Oc1cccc(C(=O)NCCCCN(Cc2ccccc2C(=O)O)C(=O)c2cccc(OC(C)=O)c2OC(C)=O)c1OC(C)=O | 23 | 21 | 15 | 27 | 22 |
| 0.05 µg/mL (≈ 0.0447 µM) | 0.02 µg/mL (≈ 0.0179 µM) | 0.05 µg/mL (≈ 0.0447 µM) | < 0.005 µg/mL | 3.12 µg/mL (≈ 2.79 µM) | 0.1 µg/mL (≈ 0.0893 µM) | 0.05 µg/mL (≈ 0.0447 µM) | COC(=O)Oc1cc(Cl)c(Cl)c(C(=O)N(C)CCCN(CC(=O)NC(C(=O)NC2C(=O)N3C2SC(C)(C)C3C(=O)O)c2ccccc2)C(=O)c2c(Cl)c(Cl)cc(OC(=O)OC)c2OC(=O)OC)c1OC(=O)OC (configuration not stated) |  |  |  |  |  |
| 0.02 µg/mL (≈ 0.019 µM) | 0.05 µg/mL (≈ 0.0476 µM) | 0.02 µg/mL (≈ 0.019 µM) | < 0.005 µg/mL | 12.5 µg/mL (≈ 11.9 µM) | 0.1 µg/mL (≈ 0.0952 µM) | < 0.005 µg/mL | COC(=O)Oc1cc(Cl)cc(C(=O)N(C)CCCN(CC(=O)NC(C(=O)NC2C(=O)N3C2SC(C)(C)C3C(=O)O)c2ccccc2)C(=O)c2cc(Cl)cc(OC(=O)OC)c2OC(=O)OC)c1OC(=O)OC (configuration not stated) |  |  |  |  |  |
|  |  |  |  |  |  |  | CC(=O)Oc1cccc(C(=O)N(C)CCCN(Cc2ccccc2C(=O)O)C(=O)c2cccc(OC(C)=O)c2OC(C)=O)c1OC(C)=O | 18 | 19 | 17 | 21 | 20 |
| 0.4 µg/mL (≈ 0.402 µM) | 0.4 µg/mL (≈ 0.402 µM) | < 0.05 µg/mL | < 0.05 µg/mL | 0.78 µg/mL (≈ 0.785 µM) | 0.2 µg/mL (≈ 0.201 µM) | 0.1 µg/mL (≈ 0.101 µM) | CC(=O)Oc1cccc(C(=O)NCCCCN(Cc2ccccc2C(=O)NC(C(=O)NC2C(=O)N3C2SC(C)(C)C3C(=O)O)c2ccccc2)C(=O)c2cccc(OC(C)=O)c2OC(C)=O)c1OC(C)=O (configuration not stated) |  |  |  |  |  |
| 0.78 µg/mL (≈ 0.877 µM) | 0.78 µg/mL (≈ 0.877 µM) | 0.78 µg/mL (≈ 0.877 µM) | 0.1 µg/mL (≈ 0.112 µM) | 3.12 µg/mL (≈ 3.51 µM) | 0.78 µg/mL (≈ 0.877 µM) | 0.4 µg/mL (≈ 0.449 µM) | CC(=O)Oc1cccc(C(=O)NCCN(CC(=O)NC(C(=O)NC2C(=O)N3C2SC(C)(C)C3C(=O)O)c2ccccc2)C(=O)c2cccc(OC(C)=O)c2OC(C)=O)c1OC(C)=O (configuration not stated) |  |  |  |  |  |
| 0.05 µg/mL (≈ 0.0545 µM) | 0.02 µg/mL (≈ 0.0218 µM) | 0.02 µg/mL (≈ 0.0218 µM) | < 0.005 µg/mL | 3.12 µg/mL (≈ 3.4 µM) | 0.08 µg/mL (≈ 0.0872 µM) | 0.005 µg/mL (≈ 0.00545 µM) | CC(=O)Oc1cccc(C(=O)N(C)CCCN(CC(=O)NC(C(=O)NC2C(=O)N3C2SC(C)(C)C3C(=O)O)c2ccccc2)C(=O)c2cccc(OC(C)=O)c2OC(C)=O)c1OC(C)=O (configuration not stated) |  |  |  |  |  |

| Compound | MIC (Serratia marcescens) | MIC (Escherichia coli [1]) | MIC [2] | MIC (Klebsiella pneumoniae) | MIC (Staphylococcus aureus) | MIC (Pseudomonas aeruginosa [3]) | MIC (Pseudomonas aeruginosa [4]) | Activity (Pseudomonas aeruginosa [5]) | Activity (Pseudomonas aeruginosa [6]) | Activity (Pseudomonas aeruginosa [7]) | Activity (Escherichia coli [8]) | Activity (Pseudomonas aeruginosa [9]) |
| --- | --- | --- | --- | --- | --- | --- | --- | --- | --- | --- | --- | --- |
| COC(=O)Oc1cccc(C(=O)N(CCCn2c(=O)oc3c(OC(=O)OC)cccc3c2=O)C(C)CCC(=O)NC(C(=O)NC2C(=O)N3C2SC(C)(C)C3C(=O)O)c2ccccc2)c1OC(=O)OC (configuration not stated) | 0.1 µg/mL (≈ 0.102 µM) | 1.56 µg/mL (≈ 1.6 µM) | 0.4 µg/mL (≈ 0.409 µM) | 0.2 µg/mL (≈ 0.205 µM) | 1.56 µg/mL (≈ 1.6 µM) | 3.12 µg/mL (≈ 3.19 µM) | 0.1 µg/mL (≈ 0.102 µM) |  |  |  |  |  |
| CC1(C)S[C@@H]2[C@H](NC(=O)[C@H](N)c3ccccc3)C(=O)N2[C@H]1C(=O)O [AMPICILLIN] | 25 µg/mL (≈ 71.5 µM) | 6.25 µg/mL (≈ 17.9 µM) | > 100 µg/mL | 6.25 µg/mL (≈ 17.9 µM) | 0.4 µg/mL (≈ 1.14 µM) | > 100 µg/mL | > 100 µg/mL |  |  |  |  |  |
| COC(=O)Oc1cccc(C(=O)N(CCCCn2c(=O)oc3c(OC(=O)OC)cccc3c2=O)CC(=O)NC(C(=O)NC2C(=O)N3C2SC(C)(C)C3C(=O)O)c2ccccc2)c1OC(=O)OC (configuration not stated) | < 0.005 µg/mL | 0.01 µg/mL (≈ 0.0105 µM) | 0.04 µg/mL (≈ 0.0421 µM) | < 0.005 µg/mL | 2.5 µg/mL (≈ 2.63 µM) | 0.156 µg/mL (≈ 0.164 µM) | 0.04 µg/mL (≈ 0.0421 µM) |  |  |  |  |  |
| COC(=O)Oc1cccc2c(=O)n(CC(=O)Nc3cc(NC(=O)Cn4c(=O)oc5c(OC(=O)OC)cccc5c4=O)cc(C(=O)NC(C(=O)NC4C(=O)N5C4SC(C)(C)C5C(=O)O)c4ccccc4)c3)c(=O)oc12 (configuration not stated) | 12.5 µg/mL (≈ 12 µM) | 25 µg/mL (≈ 24.1 µM) | 3.12 µg/mL (≈ 3.01 µM) | 1.56 µg/mL (≈ 1.5 µM) | 25 µg/mL (≈ 24.1 µM) | 1.56 µg/mL (≈ 1.5 µM) | 0.05 µg/mL (≈ 0.0482 µM) |  |  |  |  |  |
| COC(=O)Oc1cccc2c(=O)n(CCC(=O)Nc3cc(NC(=O)CCn4c(=O)oc5c(OC(=O)OC)cccc5c4=O)cc(C(=O)NC(C(=O)NC4C(=O)N5C4SC(C)(C)C5C(=O)O)c4ccc(O)cc4)c3)c(=O)oc12 (configuration not stated) | 50 µg/mL (≈ 46.2 µM) | 6.25 µg/mL (≈ 5.78 µM) | 25 µg/mL (≈ 23.1 µM) | 6.25 µg/mL (≈ 5.78 µM) | 0.4 µg/mL (≈ 0.37 µM) | 6.25 µg/mL (≈ 5.78 µM) | 6.25 µg/mL (≈ 5.78 µM) |  |  |  |  |  |
